According to ChEMBL document CHEMBL4219023, “Synthesis and biological activity of novel tert-amylphenoxyalkyl (homo)piperidine derivatives as histamine H3R ligands” (Bioorg Med Chem, 2017):
Active and inactive are the calls of the source. The rule behind the calls is not given here.

Assays:
[1] = Lipophilicity of compound by RP-TLC analysis; assay type: physicochemical; conditions: methanol:acetic acid:water
Outline: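 Reversed-phase TLC on RP-18 plates with methanol:acetic acid:water mobile phase (acid constant at 10%, methanol 85–55% in 5% steps). Spots visualised with iodine. RM values were derived from Rf and extrapolated to zero methanol to give RM0.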

Histamine H3 receptor [2] = molecular target: T1, Histamine H3 receptor (Homo sapiens, UniProt Q9Y5N1); test: Displacement of [125I]Iodoproxyfan from recombinant human histamine H3 receptor expressed in CHOK1 cell membranes after 90 mins
Outline: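 Membranes of CHO-K1 cells expressing hH3R were incubated 90 min at 25 °C, shaken at 250 rpm, with [125I]iodoproxyfan (16–50 pM) and test compound. Nonspecific binding was defined with 1 μM imetit. Separation by filtration on PEI-treated GF/B filters. Ki obtained from IC50 by Cheng-Prusoff.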

Mus musculus [3] = test: Neurotoxicity in CF-1 albino mouse assessed as death at 300 mg/kg, ip after 0.5 hrs by rotarod test; conditions: in vivo
Mus musculus [4] = test: Anticonvulsant activity in CF-1 albino mouse assessed as protection against maximal electroshock-induced seizures at 300 mg/kg, ip after 0.5 hrs; assay type: functional, organism-based
Outline: (§1)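 Male CF-1 albino mice received compound i.p. as a suspension in 0.5% methylcellulose (30, 100 or 300 mg/kg). Maximal electroshock seizure test read 0.5 h and 4 h after dosing. Result given as animals protected/animals tested.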

Mus musculus [5] = test: Anticonvulsant activity in CF-1 albino mouse assessed as protection against maximal electroshock-induced seizures at 30 mg/kg, ip after 0.5 hrs; assay type: functional, organism-based; outline: as §1
Mus musculus [6] = test: Anticonvulsant activity in CF-1 albino mouse assessed as protection against subcutaneous pentetrazole-induced seizures at 30 mg/kg, ip after 4 hrs; assay type: functional, organism-based
Mus musculus [7] = test: Anticonvulsant activity in CF-1 albino mouse assessed as protection against subcutaneous pentetrazole-induced seizures at 30 mg/kg, ip after 0.5 hrs; assay type: functional, organism-based
Mus musculus [8] = test: Anticonvulsant activity in CF-1 albino mouse assessed as protection against maximal electroshock-induced seizures at 100 mg/kg, ip after 4 hrs; assay type: functional, organism-based; outline: as §1
Mus musculus [9] = test: Anticonvulsant activity in CF-1 albino mouse assessed as protection against maximal electroshock-induced seizures at 100 mg/kg, ip after 0.5 hrs; assay type: functional, organism-based; outline: as §1
Mus musculus [10] = test: Anticonvulsant activity in CF-1 albino mouse assessed as protection against maximal electroshock-induced seizures at 30 mg/kg, ip after 4 hrs; assay type: functional, organism-based; outline: as §1
Mus musculus [11] = test: Anticonvulsant activity in CF-1 albino mouse assessed as protection against subcutaneous pentetrazole-induced seizures at 100 mg/kg, ip after 0.5 hrs; assay type: functional, organism-based
Mus musculus [12] = test: Anticonvulsant activity in CF-1 albino mouse assessed as protection against subcutaneous pentetrazole-induced seizures at 100 mg/kg, ip after 4 hrs; assay type: functional, organism-based
Mus musculus [13] = test: Neurotoxicity in CF-1 albino mouse at 30 mg/kg, ip after 4 hrs by rotarod test; assay type: toxicity, organism-based; conditions: in vivo
Outline: (§2)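 Male CF-1 mice were dosed i.p. with compound suspended in 0.5% methylcellulose (30, 100 or 300 mg/kg). Neurotoxicity was scored by rotarod 0.5 h and 4 h after dosing, as animals showing toxicity/animals tested. Type of toxicity was noted, e.g. inability to grasp the rod, tremors, death.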

IMR-32 = test: Cytotoxicity against human IMR32 cells assessed as reduction in cell viability after 48 hrs by EZ4U Non-radioactive cell proliferation assay; assay type: cell-based; conditions: IMR-32, 48 h
Outline: (§3)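 IMR-32 cells (2×10^4/well) or HEK-293 cells (1.5×10^4/well) in DMEM with 10% FBS were preincubated 24 h at 37 °C, 5% CO2. Compounds from 25 mM DMSO stocks were added at final 0.01–250 μM, with DMSO ≤1%. After 48 h, EZ4U label was added for 5 h and absorbance read at 492 nm.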

Mus musculus [14] = test: Neurotoxicity in CF-1 albino mouse assessed as unable to grasp at 100 mg/kg, ip after 0.5 hrs by rotarod test; assay type: toxicity, organism-based; conditions: in vivo
Outline: (§4)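 Anticonvulsant Screening Program (NINDS) Phase 1 neurotoxicity screen in male albino CF-1 mice. Compounds were given i.p. as suspensions in 0.5% methylcellulose at 30, 100 and/or 300 mg/kg, and animals were observed 0.5 h and 4 h after dosing. The rotarod test was scored as number of animals showing toxicity over number tested, with the kind of toxicity recorded: inability to grasp rotorod, death, diarrhea, continuous seizure activity, loss of righting reflex, myoclonic jerks or tremors.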

Rattus norvegicus = test: Anticonvulsant activity in albino Sprague-Dawley rat assessed as protection against maximal electroshock-induced seizures at 30 mg/kg, po after 0.5 to 4 hrs; assay type: functional, organism-based
Outline: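 Male Sprague-Dawley rats, four per group, were given compound orally at a fixed 30 mg/kg in 0.5% methylcellulose suspension. Maximal electroshock test was read at 0.5 h and 4 h.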

Mus musculus [15] = test: Neurotoxicity in CF-1 albino mouse at 100 mg/kg, ip after 4 hrs by rotarod test; assay type: toxicity, organism-based; conditions: in vivo; outline: as §2
Histamine H3 receptor [16] = molecular target: T1, Histamine H3 receptor; test: Displacement of [3H]Nalpha-Methylhistamine from recombinant human histamine H3 receptor expressed in HEK293 cell membranes after 90 mins by liquid scintillation counting analysis
Mus musculus [17] = test: Neurotoxicity in CF-1 albino mouse assessed as death at 300 mg/kg, ip after 0.5 hrs by rotarod test; assay type: toxicity, organism-based; conditions: in vivo; outline: as §4
[18] = Safety index, ratio of compound IC50 to doxorubicin IC50 for HEK293 cells after 48 hrs by EZ4U non-radioactive cell proliferation assay; assay type: ADME, cell-based; conditions: human, read-out: Ratio IC50
[19] = Safety index, ratio of compound IC50 to doxorubicin IC50 for human IMR32 cells after 48 hrs by EZ4U Non-radioactive cell proliferation assay; assay type: ADME, cell-based; conditions: IMR-32 cells, read-out: Ratio IC50
CYP3A4 = CYP3A4 (Homo sapiens, UniProt P08684); test: Activation of recombinant human CYP3A4 using Luciferin-BE as substrate at 25 uM in presence of NADPH by P450-Glo luminescence assay relative to control; assay type: ADME; conditions: recombinant human CYP3A4, probe Luciferin-PPXE, in the assay text read “Luciferin-PPXE” for “Luciferin-BE”, read-out: Activity
Outline: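 Recombinant human CYP3A4 P450-Glo luminescence assay: enzyme converts luciferin substrate to D-luciferin, then firefly luciferase is added and light output read as a measure of CYP3A4 activity. Final ligand concentrations 0.025–25 μM.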

Histamine H3 receptor [20] = molecular target: T1, Histamine H3 receptor; test: Antagonist activity at recombinant human histamine H3 receptor expressed in HEK293 cells assessed as inhibition of forskolin-stimulated intracellular cAMP accumulation after 30 mins by TR-FRET TR-FRET assay; assay type: functional, cell-based
Outline: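 TR-FRET cAMP immunoassay in HEK293 cells stably expressing hH3R, 300 cells/well. (R)-α-methylhistamine (15 nM), forskolin (10 μM) and antagonist (0.1 nM–10 μM) added together. Stimulation 30 min at room temperature, then Eu-cAMP tracer and ULight anti-cAMP antibody added for 1 h. Mean of three experiments, each in triplicate.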

HEK293 = test: Cytotoxicity against HEK293 cells assessed as reduction in cell viability after 48 hrs by EZ4U Non-radioactive cell proliferation assay; assay type: cell-based; conditions: Homo sapiens, HEK293, 48 h; outline: as §3

CYP3A4, sequence (P08684 whole entry): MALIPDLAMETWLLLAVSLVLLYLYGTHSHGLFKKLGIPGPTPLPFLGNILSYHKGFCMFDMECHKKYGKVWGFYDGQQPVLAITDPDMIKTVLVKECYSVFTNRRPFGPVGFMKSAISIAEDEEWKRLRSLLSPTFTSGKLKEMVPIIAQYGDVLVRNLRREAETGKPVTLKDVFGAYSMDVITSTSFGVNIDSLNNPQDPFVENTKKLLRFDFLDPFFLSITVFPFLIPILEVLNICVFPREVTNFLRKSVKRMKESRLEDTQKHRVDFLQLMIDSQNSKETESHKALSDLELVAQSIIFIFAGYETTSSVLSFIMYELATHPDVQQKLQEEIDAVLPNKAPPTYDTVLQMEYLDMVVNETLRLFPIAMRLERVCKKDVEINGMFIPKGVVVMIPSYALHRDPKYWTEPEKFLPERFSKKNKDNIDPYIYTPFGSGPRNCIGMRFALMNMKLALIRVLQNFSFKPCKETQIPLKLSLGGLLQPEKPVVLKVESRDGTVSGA
T1 sequence (Q9Y5N1 whole entry): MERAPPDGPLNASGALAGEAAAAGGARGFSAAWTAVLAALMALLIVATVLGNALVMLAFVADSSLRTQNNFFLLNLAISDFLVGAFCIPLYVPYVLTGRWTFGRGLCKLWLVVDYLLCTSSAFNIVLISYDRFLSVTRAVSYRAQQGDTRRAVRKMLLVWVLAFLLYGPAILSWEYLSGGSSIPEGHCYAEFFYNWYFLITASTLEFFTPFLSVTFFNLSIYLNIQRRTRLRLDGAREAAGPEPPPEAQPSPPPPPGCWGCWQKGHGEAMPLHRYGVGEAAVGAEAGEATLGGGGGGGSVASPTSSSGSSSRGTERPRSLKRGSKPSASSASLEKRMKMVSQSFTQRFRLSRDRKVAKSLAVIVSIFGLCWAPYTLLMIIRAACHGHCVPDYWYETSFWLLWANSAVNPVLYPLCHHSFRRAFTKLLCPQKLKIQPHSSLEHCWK

Compound | Rm [1] | Ki (Histamine H3 receptor [2]) [nM] | Activity (Mus musculus [5]) | Activity (Mus musculus [6]) | Activity (Mus musculus [7]) | Activity (Mus musculus [8]) | Activity (Mus musculus [9]) | Activity (Mus musculus [10]) | Activity (Mus musculus [11]) | Activity (Mus musculus [12]) | Activity (Mus musculus [13]) | IC50 (IMR-32) [nM] | other results
CCC(C)(C)c1ccc(OCCCCCCCCN2CCCCCC2)cc1.O=C(O)C(=O)O | 3.384 | 182 | – | – | – | – | – | – | – | – | – | – | –
CCC(C)(C)c1ccc(OCCCCCCN2CCC(C)CC2)cc1.O=C(O)C(=O)O | – | 60.5 | Active | inactive | inactive | Active | Active | Active | inactive | inactive | Non-Toxic | – | Activity (Mus musculus [3]): Toxic; Activity (Mus musculus [4]): Active
COc1cccc2c1C(=O)c1c(O)c3c(c(O)c1C2=O)C[C@@](O)(C(=O)CO)C[C@@H]3O[C@H]1C[C@H](N)[C@H](O)[C@H](C)O1 [DOXORUBICIN] | – | – | – | – | – | – | – | – | – | – | – | 5.1 | –
CCC(C)(C)c1ccc(OCCCCCCCN2CCC(C)CC2)cc1.O=C(O)C(=O)O | – | 64.4 | inactive | inactive | inactive | Active | Active | inactive | inactive | inactive | Non-Toxic | – | –
CCC(C)(C)c1ccc(OCCCCCCCN2CCCCCC2)cc1.O=C(O)C(=O)O | 2.926 | 128 | – | – | – | – | – | – | – | – | – | – | –
CCC(C)(C)c1ccc(OCCCCN2CCCCC2)cc1.O=C(O)C(=O)O | 1.883 | – | Active | inactive | inactive | – | Active | inactive | inactive | inactive | Non-Toxic | – | Activity (Mus musculus [14]): Toxic; Activity (Rattus norvegicus): inactive; Activity (Mus musculus [15]): Non-Toxic; Ki (Histamine H3 receptor [16]): 140 nM; Activity (Mus musculus [17]): Toxic
CCC(C)(C)c1ccc(OCCCCCCCCN2CCCCC2)cc1.O=C(O)C(=O)O | 3.075 | 326 | – | – | – | – | – | – | – | – | – | – | –
CCC(C)(C)c1ccc(OCCCCCN2CCCC(C)C2)cc1.O=C(O)C(=O)O (stereo unspecified) | 2.342 | 13.6 | inactive | inactive | inactive | Active | – | inactive | inactive | inactive | Non-Toxic | 30900 | selectivity ratio at 48 h [18]: 50 to 90; selectivity ratio at 48 h [19]: > 1000; activity at 25 µM (CYP3A4): 52%; EC50 (Histamine H3 receptor [20]): 164 nM; IC50 (HEK293): 25100 nM
CCC(C)(C)c1ccc(OCCCCCN2CCC(C)CC2)cc1 | – | 23.4 | – | – | – | – | – | – | – | – | – | 27900 | selectivity ratio at 48 h [18]: 50 to 90; selectivity ratio at 48 h [19]: > 1000; activity at 25 µM (CYP3A4): 325%; IC50 (HEK293): 37100 nM
CCC(C)(C)c1ccc(OCCCCCCN2CCCCC2)cc1.O=C(O)C(=O)O | 2.456 | 46.5 | inactive | inactive | inactive | Active | Active | inactive | inactive | inactive | Non-Toxic | – | Activity (Mus musculus [3]): Toxic; Activity (Mus musculus [14]): Toxic; Activity (Mus musculus [15]): Non-Toxic
CCC(C)(C)c1ccc(OCCCCCN2CCCCC2)cc1.O=C(O)C(=O)O | 2.172 | 8.8 | inactive | inactive | inactive | inactive | – | inactive | inactive | inactive | Non-Toxic | 72700 | selectivity ratio at 48 h [18]: 50 to 90; selectivity ratio at 48 h [19]: > 1000; Activity (Mus musculus [15]): Non-Toxic; activity at 25 µM (CYP3A4): 21%; EC50 (Histamine H3 receptor [20]): 157 nM; IC50 (HEK293): 41200 nM
